HTRA1 inhibitor = HTRA1 (human) protease inhibition; Q92743; recombinant HTRA1, FP-rhodamine activity-based probe, fluorescence polarization; inhibition, % at 5.96 µM; AID 504803; 0.5% of 340,000 active; in the data active = inhibition above about 36%;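 note: 0% = enzyme with DMSO and 100% = wells lacking enzyme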
Tn6 DDE FP = DD(E)-Tn6 binding inhibition, primary FP screen; inhibition, % at 8.3 µM; Fibrin DD(E) TRITC-Tn6 fluorescence polarization displacement; AID 720509; 0.21% of 370,000 active; P02675;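 active = inhibition above a per-campaign cutoff: mean of compounds within control limits plus 3 SD, cut at about 15% in these data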;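 note: 0% = median of all compound wells on the plate and 100% = blocking peptide control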
Tn7 DDE FP = inhibitors of Tn7 peptide binding to human fibrin DD(E); AID 720508; P02675; FP displacement of FITC-Tn7 peptide from fibrin DD(E); 0% = median of compound wells per plate; 0.13% of 370,000 active; inhibition, % at 8.3 µM;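 active = inhibition above the mean of compounds falling within the control limits plus 3 SD of them, cut at about 14% in these data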;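 note: 0% = plate median of compound wells and 100% = 10 µM Aha-Tn7 peptide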
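System: human fibrin DD(E); quantity: Fibrin-DD(E) at 2 µM final; also added: fluorescent Tn7 probe at 0.1 µM; compound dosing: single nominal test concentration of 8.3 µM per compound; schedule: 10 min preincubation, 3 h with tracer, room temperature; detection: fluorescence polarization of the labelled Tn7 tracer; repeats: one replicate per compound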
mABHD4 FP = ABHD4 (mouse) inhibition, primary FP screen; 0.54% of 370,000 active; Q8VD66; purified mABHD4, FP-Rh probe fluorescence polarization; inhibition, % at 8.92 µM;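 active = inhibition exceeding the mean over every tested compound plus 3 SD, cut at about 30% in these data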;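 note: 0% = plate median of compound wells and 100% = S159A mutant with DMSO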
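assay system = mABHD4 protein | compound dosing = single nominal dose of 8.92 µM, 0.89% DMSO final | read-out basis = percent inhibition of probe binding, normalized to plate controls | schedule = Enzyme–compound pre-incubation 45 min, then probe 60 min, both 25 °C | detection = fluorescence polarization, excitation 525 nm, emission 598 nm, BODIPY TMR filters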
TCR-CD3 inh = human TCR-CD3 binding inhibition. TAMRA-labeled TCR probe fluorescence, biochemical. inhibition, % at 9.4 µM. 0.37% of 360,000 active; in the data active = inhibition above about 19%;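 note: recombinant mutant TCR 2C K166C tagged with TAMRA read by polarization; 0% = receptor in buffer alone and 100% = receptor with positive control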
SIAE primary = blocks human sialic acid acetylesterase. Q9HAT2. inhibition, % at 9.66 µM. SIAE FP-Rh probe binding, fluorescence polarization. AID 1053197. 0.69% of 370,000 active;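 active = inhibition above a cutoff: mean of compounds within the control limits plus 3 SD of those, cut at about 17% in these data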;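 note: 0% = plate median of compound wells and 100% = probe without SIAE protein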
Target sequence (Q9HAT2 whole entry, looked up): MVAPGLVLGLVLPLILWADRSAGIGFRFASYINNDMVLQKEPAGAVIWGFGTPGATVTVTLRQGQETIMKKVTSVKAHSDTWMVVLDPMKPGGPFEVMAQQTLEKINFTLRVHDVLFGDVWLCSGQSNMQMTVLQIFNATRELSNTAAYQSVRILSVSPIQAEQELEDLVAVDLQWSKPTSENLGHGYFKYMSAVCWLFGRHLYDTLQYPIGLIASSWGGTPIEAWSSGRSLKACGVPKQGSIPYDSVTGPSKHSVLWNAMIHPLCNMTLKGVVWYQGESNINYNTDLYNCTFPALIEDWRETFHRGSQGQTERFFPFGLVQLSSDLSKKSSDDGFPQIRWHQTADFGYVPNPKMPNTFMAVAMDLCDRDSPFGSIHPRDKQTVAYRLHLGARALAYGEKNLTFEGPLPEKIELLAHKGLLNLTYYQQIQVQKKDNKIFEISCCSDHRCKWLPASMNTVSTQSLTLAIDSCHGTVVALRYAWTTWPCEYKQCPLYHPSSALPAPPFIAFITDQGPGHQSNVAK
DDE Tn7 confirm = confirmation of inhibitors of Tn7 binding to human fibrin DD(E); shares compounds with Tn7 DDE FP; FP displacement of TRITC-Tn7 peptide from DD(E); 0% set at plate's compound-well median; inhibition, % at 8.3 µM; 5% of 460 active;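 active = inhibition above the campaign cutoff, the mean of compounds within control limits plus 3 SD, cut at about 14% in these data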;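 note: 100% = median FP of high control wells holding Aha-Tn7 inhibitor peptide; displacers lower polarization since freed probe rises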
DDE Tn7 FP ctr = counter-screen hit for Tn7 peptide-fibrin DD(E) binding disruption | shares compounds with Tn7 DDE FP | TRITC-Tn7 probe displacement, fluorescence polarization | inhibition, % at 8.3 µM | 3% of 460 active | AID 720633;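 active = inhibition above the cutoff, the mean of compounds lying between the control bounds plus 3 SD of those compounds, cut at about 17% in these data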;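 note: 0% = median of compound sample wells and 100% = excess unlabeled Aha-Tn7 peptide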
Tn6 DDE ctr = counter-screen for inhibitors of Tn6 peptide binding to fibrin DD(E); shares compounds with Tn6 DDE FP; TRITC-Tn6 fluorescence polarization displacement; 0% = median of compound wells, not DMSO; inhibition, % at 8.3 µM; 2% of 680 active; AID 720621;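 active = inhibition above the mean of test compounds lying between the control limits plus 3 SD of those, cut at about 14% in these data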;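 note: 0% = median of compound wells and 100% = wells with Aha-Tn7 blocking peptide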
DDE Tn6 confirm = confirmation of inhibitors of Tn6 binding to human fibrin DD(E); 10% of 680 active; shares compounds with Tn6 DDE FP; AID 720631; inhibition, % at 8.3 µM; FP displacement of TRITC-Tn6 peptide from DD(E); 0% = per-plate median of test wells;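 active = inhibition above the mean of compounds lying within the control limits plus 3 SD, cut at about 16% in these data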;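 note: 100% = high control wells holding a competing inhibitor peptide at 10 µM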
SIAE confirm = human SIAE inhibition, confirmation. SIAE FP-Rh activity-based probe, fluorescence polarization. shares compounds with SIAE primary. inhibition, % at 9.66 µM. AID 1117263. 13% of 2,300 active;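 active = mean inhibition of the replicates above the hit cutoff set in the primary screen, cut at about 17% in these data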;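 note: 0% = SIAE with DMSO and probe and 100% = probe without SIAE; inhibitors lower polarization as more probe stays unbound to SIAE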
Numbers without * were called inactive; x = not tested or not shown. The list is not random: actives were taken first. Their share in the collection is about 1.8%.

SMILES	HTRA1 inhibitor	Tn6 DDE FP	Tn7 DDE FP	mABHD4 FP	TCR-CD3 inh	SIAE primary	Tn6 DDE ctr	DDE Tn6 confirm	others
Nc1ccc(N2CCOCC2)c(S(=O)(=O)Nc2ccccc2Cl)c1	10	18*	5	19	19	39*	6	4	SIAE confirm=2
C=CCN1C(=O)[C@@H](CC(=O)NCc2cccs2)[C@]2(C(=O)OC)CCCCC=C12	x	7	6	-7	x	-2	x	x
Oc1ccc(C[C@H]2CNC(=S)N2C[C@H]2CCCN2C[C@H](Cc2ccccc2)N2C[C@H](Cc3ccc(O)cc3)N(CCc3ccccc3)C2=S)cc1	x	17*	3	-38	6	-46	-2	-10
COC(=O)C1CN(Cc2ccc(Cl)cc2)CCS(=O)(=O)N1Cc1cn(Cc2ccccc2)nn1 (configuration not stated)	x	-8	-3	3	x	2	x	x
CCOc1ccc(S(=O)(=O)NCCC(=O)NCCOc2ccccc2OC)cc1	1	22*	0	1	-6	4	1	2
CCCCCOCC1CC(C/C(C)=N/NC(N)=S)C(=O)O1 (configuration not stated)	2	15*	10	13	7	4	-1	-11
CCOC(=O)N1CCN(Cc2nc(-c3ccc(C)cc3)no2)CC1	-1	-1	16*	-4	-9	-5	x	x	DDE Tn7 confirm=16*;DDE Tn7 FP ctr=8
COc1ccc(CN2CN3CCc4ccccc4C3CS2(=O)=O)cc1 (configuration not stated)	x	-4	4	3	x	4	x	x
Cc1ccc([N+](=O)[O-])cc1NC(=O)C1CCCC1	2	2	-5	-6	6	5	x	x
CCCN1CCN(C(=O)Nc2ccc(OCC)cc2)CC1	3	15*	-2	2	2	1	-3	-2
CC1(c2ccccc2)NC(=O)N(CC(=O)Nc2ccc(N3CCOCC3)cc2N2CCOCC2)C1=O (configuration not stated)	0	-2	14*	-7	-4	5	x	x	DDE Tn7 confirm=7;DDE Tn7 FP ctr=5
O=C(CSc1nc2ccccc2nc1N1CCCCC1)N1CCN(S(=O)(=O)c2cc(Cl)ccc2Cl)CC1	x	-5	-1	4	x	-2	x	x
Fc1ccccc1-c1nnc2c3ccccc3nc(N3CCOCC3)n12	-7	15*	3	-3	3	5	-2	-1
CC(C)n1c2ccccc2c2cc([N+](=O)[O-])ccc21	-11	-4	0	-9	-6	-4	x	x
CCCCCCCCN1C(=O)[C@@H](CC(=O)NCCC(C)C)C[C@@]2(C(=O)OC)C1=C[C@H](C(C)(C)C)O[C@@H]2C	x	16*	-5	3	9	-4	2	-4
CCOC(=O)C(=CNc1ccc(C)cc1C)C(=O)OCC	-2	15*	3	1	2	-12	8	4
CC(C)(C)c1ccc(OCCNCc2ccccc2)cc1	2	9	-8	13	-2	-1	x	x
COC(=O)[C@]12C=CCN1[C@@H](c1ccc(OC)c(OC)c1)c1c(c3ccccc3n1S(=O)(=O)c1ccc(C)cc1)C2	x	-5	1	-28	x	-31	x	x
COc1cc2[nH]c3c(Cl)ncnc3c2cc1OC	-3	-4	-4	4	-6	-1	x	x
CCc1ccc(Nc2ccc(C(N)=O)cc2[N+](=O)[O-])cc1	-2	-7	-10	1	-1	-3	x	x
COc1ccc(C(C(=O)N(C)C2CCCC2)N(Cc2ccc(F)cc2)C(=O)c2csc(N3CCOCC3)n2)cc1OC (configuration not stated)	x	0	-5	1	x	4	x	x
COC(=O)c1cn(-c2ccc3c(c2)[C@@]2(CC(=O)N(C)C2c2ccccc2)C(=O)N3CC(C)C)nn1 (some centres not stated)	x	-1	-10	1	x	0	x	x
Cc1ccccc1-n1c(C)nnc1SCC(=O)N(C)C1CCS(=O)(=O)C1 (configuration not stated)	-1	19*	0	2	-3	-3	-2	-5
Oc1ccc(Nc2nc(-c3ccc4ccccc4c3)cs2)cc1	32	-7	-3	6	-1	9	x	x
CCOc1c(Br)cc(CNC2CCCCCCC2)cc1OC	4	6	5	9	-2	0	x	x
SMILES	HTRA1 inhibitor	Tn6 DDE FP	Tn7 DDE FP	mABHD4 FP	TCR-CD3 inh	SIAE primary	Tn6 DDE ctr	DDE Tn6 confirm	others
C=CCNC(=O)Nc1ccc2c(c1)[C@]1(CC(=O)N(CC(C)C)C1c1ccccc1)C(=O)N2C (some centres not stated)	x	2	1	3	x	-4	x	x
CC(=O)Nc1cc(-c2ccccc2N(C)C)cn2c(-c3cccc(C(F)(F)F)c3)cnc12	x	3	21*	24	16	18*	x	x	DDE Tn7 confirm=-3;DDE Tn7 FP ctr=-1;SIAE confirm=9
CN(C)c1nc(N)nc(CSc2nc3c(c(=O)n(C)c(=O)n3C)n2Cc2ccccc2F)n1	6	2	-2	-2	3	5	x	x
Oc1ccc(C[C@H]2CNC(=S)N2CC2CCCN2C[C@H](Cc2ccc(O)cc2)N2C[C@H](Cc3ccc(O)cc3)N(CC3CCCCCC3)C2=S)cc1 (some centres not stated)	-74	31*	8	-34	4	-56	-2	-1
COc1cc(CNC2CCCCCCC2)cc(Cl)c1OC	0	17*	7	3	3	6	-4	-6
C=C1CCN(c2ccc(C(=O)NCc3ccc(OC)cc3)cc2[N+](=O)[O-])CC1	-32	15*	-1	-7	-1	-2	-3	-6
COC(=O)[C@]12C[C@H](CC(=O)N3CCC(c4ccccc4)CC3)C(=O)N(Cc3ccco3)C1=C[C@H](COCc1ccccc1)O[C@@H]2C	x	0	0	-5	x	-5	x	x
CCN(CC)C(=O)CC[C@H]1CC[C@]2(CCCN(S(=O)(=O)c3ccccc3)C2)O1	x	-1	4	1	x	-1	x	x
CCn1c(=O)c(=O)[nH]c2cc(C(=O)NC3CCCc4ccccc43)ccc21 (configuration not stated)	-8	18*	10	-26	-16	-43	-1	-2
CCN1C(=O)[C@@H]2[C@@H]3CN(S(=O)(=O)c4ccc(C)cc4)[C@@H](c4ccccc4)[C@@H]3C(=O)C[C@@H]2C1=O	x	-6	-7	2	1	2	x	x
O=C(COc1ccccc1)Nc1cccc(-c2nc3cc4ccccc4cc3[nH]2)c1	-74	87*	3	-119	19	-90	7	25*

Compound activity: PubChem BioAssay, The Scripps Research Institute Molecular Screening Center
